DENV2 CPE: inhibitors of DENV2 cytopathic effect; DENV2-infected cells, cytopathic effect rescue, plate reader; CPE inhibition, % at 9.99 µM; 350,000 compounds, 1.7% hits; AID 651640; in the data active = CPE inhibition above about 20%, passing the limit was not always enough; inconclusive = no clear call, values can overlap the other calls; tested in BHK-21 cells;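 note: 0% = median of neutral control wells and 100% = median of positive control wells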
PGC1a acetyl inh: modulators of PGC1a acetylation; U2OS PGC1a acetylation, AlphaScreen anti-acetyl-lysine; with virally co-expressed GCN5 acetyltransferase; inhibition, % at 15.6 µM; 350,000 compounds, 0.17% hits;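 active = every replicate shows inhibition of at least 40%; inconclusive = mean inhibition at least 40% but some replicate below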;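 note: 0% = neutral control wells and 100% = positive control wells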
Ecoli rRNA inh: inhibits bacterial ribosomal RNA function over humanized ribosomes; E. coli WT GFP vs humanized-ribosome RFP mutants, fluorescence, 24 h; active compounds read low; DMSO median 0, no signal -100; GFP signal change (wild-type ribosome), % (concentration not given with the values); 350,000 compounds, 1.6% hits;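 active = significant combined selectivity score with lowered wild-type GFP, culture density cut under 30%, mutant RFP and density less affected; inactive = any of these conditions unmet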
FN deposit inh: fibronectin deposition inhibition; inhibition, % at 12.6 µM; 350,000 compounds, 0.086% hits; AID 743247; AH1F fibroblasts, Alexa488-fibronectin deposition fluorescence, overnight;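 active = mean inhibition across replicates of 30% or more, regardless of how many single replicates reach that level; inconclusive = mean under 30% yet at least half of replicates reach 30%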;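 note: positive control wells lacked labelled fibronectin entirely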
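Material: AH1F fibroblast monolayer depositing Alexa488-labelled fibronectin into matrix | Input: 10000 AH1F cells/well | Medium: DMEM plus 2% serum, read in PBS | Reagent: Alexa488-fibronectin, 24 nM final in well | Compound dosing: One dose per compound, pinned | Schedule: 1 h adhesion, overnight exposure | Measured by: Fluorescence at 485 nm excitation, 525 nm emission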
PglD inh: inhibitors of Campylobacter jejuni PglD acetyltransferase; purified PglD enzyme, DTNB colorimetric CoA detection; inhibition, % at 12.5 µM; 360,000 compounds, 0.098% hits; AID 602405; in the data active = inhibition above about 16%, passing the limit was not always enough; inconclusive = no clear call, values can overlap the other calls
HIV Env fusion: inhibitors of HIV Env-mediated cell fusion; AID 651610; 360,000 compounds, 1.1% hits; inhibition, % at 12.3 µM; HeLa-JRFL Env/CEM21 cell fusion, luciferase;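 active = mean replicate inhibition score of at least 50 and every replicate individually at or above 50; inconclusive = only one of the two criteria met; inactive = mean below 50 and not all replicates reaching 50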;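 note: 0% = plate neutral controls and 100% = maraviroc near 300 nM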
* = called active by the depositor; ? = inconclusive; · = not tested or not shown; ! = a repeat was not active; [ ] = dose if it differs, or a comment. Hits are enriched below; roughly 3.5% of the tested compounds scored in any of these assays.

SMILES | DENV2 CPE | PGC1a acetyl inh | Ecoli rRNA inh | FN deposit inh | PglD inh | HIV Env fusion
COc1ccc(NC(=O)N(C)C[C@H]2Oc3c(NC(=O)CCCCCC(=O)Nc4ccccc4N)cccc3C(=O)N([C@@H](C)CO)C[C@@H]2C)cc1 | 30* | 1 | 2 | 4 | · | ·
N#C[C@H]1[C@H](c2ccccc2C2=CCCCC2)[C@@H](CO)N1C(=O)NC1CCCC1 | -12 | -1 | -34 | 2 | · | ·
CS(=O)(=O)Nc1ccc(C(=O)NCCSC2CCCCC2)cc1 | -6 | 12 | · | · | · | ·
CCn1c(C)cc(C(=O)COC(=O)CNC(=O)c2ccco2)c1C | 61* | 3 | 1 | 4 | -5 | -5
COc1ccc2c3c(n(C)c2c1)[C@@H](CO)N(CC1CC1)CC31CCN(C(=O)Nc2ccc(F)cc2F)CC1 | -4 | 40 | -4 | · | · | ·
CCC(=O)Nc1ccc2c(c1)OC[C@H](C)N(CC1CCCCC1)C[C@H](C)[C@H](OC)CN(C)C2=O | · | 10 | 2 | 4 | -1 | 2[16.7 µM]
C[C@H](CO)N1C[C@H](C)[C@H](CN(C)Cc2ccncc2)Oc2ccc(NC(=O)Nc3ccc(C(F)(F)F)cc3)cc2C1=O | -9 | 9 | -2 | · | -1 | ·
Clc1ccc(-c2cn(-c3ccc(Cl)cc3)c3[n+]2CCCCC3)cc1 | -8 | · | -46* | -12 | · | 3
O=S(=O)(NC[C@@H]1[C@@H](c2ccccc2)[C@H](CO)N1CC1CC1)c1ccccc1 | 14 | -4 | -5 | 1 | -3 | ·
C/C(=N\NC(=O)c1cc(C)[nH]n1)c1ccc(-c2ccccc2)cc1 | 1 | 79* | 4 | 3 | 6 | -82
CCCNC(=O)N1[C@H](CO)[C@H](c2ccccc2)[C@@H]1CNC(=O)c1ccccc1 | 33* | 4 | -4 | · | -2 | ·
CN(C)CCCN(C(=O)COc1ccccc1)c1nc2ccc(F)cc2s1 | -2 | · | 6 | -3 | · | -6
COc1ccc(-c2nc(CS(=O)CC(=O)NCc3ccc(Cl)cc3)c(C)o2)cc1 (stereo not given) | 0 | -10 | -1 | -1 | 1 | 4
C[C@@H]1CN([C@@H](C)CO)C(=O)c2cc(NC(=O)c3ccncc3)ccc2O[C@@H](C)CCCCO[C@@H]1CN(C)C(=O)Nc1ccc(C(F)(F)F)cc1 | 55* | 14 | 2 | -1 | · | ·
C[C@H](NC(=O)C[C@@H]1C[C@H]2c3cc(NC(=O)NC4CCCC4)ccc3O[C@H]2[C@H](CO)O1)c1ccccc1 | 27* | -3 | -9 | -4 | 0 | 21[16.7 µM]
CCOC(=O)c1c(C)[nH]c(C(=O)Nc2ccc(NC(C)=O)cc2)c1C | -2 | 1 | -27* | 5 | · | 7
CCCc1cn(CC[C@H]2CC[C@H](NC(=O)Cc3cccnc3)[C@H](CO)O2)nn1 | · | 3 | 4 | -16 | 3 | -3[16.7 µM]
C[C@H]1CN([C@@H](C)CO)C(=O)c2cccc(NC(=O)NC3CCCCC3)c2O[C@H]1CN(C)S(=O)(=O)c1ccc(Cl)cc1 | -8 | 20 | -3 | 5 | 1 | ·
Cc1ccc(S(=O)(=O)N(C)C)cc1NC(=O)COc1ccc(-c2nnco2)cc1 | 12 | 2 | 16 | -1 | 2 | 7
CCCc1ccc(OCc2ccc(C(=O)OC)o2)c(OC)c1 | -4 | -14 | -19* | · | · | ·
Cc1cc(C(=O)c2ccc3ccccc3c2)c(C)o1 | 8 | 20 | -23* | 10 | -2 | 4
Cc1ccc(NC(=O)COC(=O)CCn2c(C)csc2=O)c([N+](=O)[O-])c1 | 0 | -3 | 3 | 7 | · | -10
CCN(CC)CCN(C(=O)c1ccc2ccccc2c1)c1nc2ccc(OC)cc2s1 | -2 | · | -19* | 5 | -1 | 10
C[C@H](CO)N1C[C@H](C)[C@@H](CN(C)Cc2ccc(Cl)c(Cl)c2)OCCCC[C@H](C)Oc2ccc(NS(=O)(=O)c3ccc(F)cc3)cc2C1=O | 3 | 10 | -4 | -4 | 4 | 78*[16.7 µM]
CCC(C)NC(=O)N1c2ccccc2Sc2ccccc21 (stereo not given) | 7 | · | -31* | 2 | · | 5
SMILES | DENV2 CPE | PGC1a acetyl inh | Ecoli rRNA inh | FN deposit inh | PglD inh | HIV Env fusion
CC(C)NC(=O)Nc1cccc2c1O[C@@H](CN(C)C)[C@H](C)CN(C)C2=O | · | · | 5 | -2 | · | ·
O=c1ccc(-c2ccc(S(=O)(=O)Nc3cccc(Br)c3)o2)n[nH]1 | 27* | 3 | 2 | 16 | · | 6
C=C[C@@H](OC)[C@H](OC(=O)Nc1ccc(SC)cc1)c1ccc(OCCO)cc1 | 21* | 7 | · | · | 1 | 3[16.7 µM]
O=C(C1CCCCC1)N1CC2(C1)[C@@H](c1ccccc1)[C@@H](CO)N2CC1CCCC1 | 69* | 8 | -31 | 6 | · | ·
CCOC(=O)CN(C)Cc1cn(C)nc1-c1ccc(Oc2ccccc2)cc1 | 3 | -11 | -20* | 4 | 2 | -5
O=C(Nc1ccccc1)C1Cc2c(-c3ccccc3Oc3ccccc3)ccnc2O1 (stereo not given) | -3 | -21 | 5 | -8 | -8 | 11
C[C@@H]1CN([C@@H](C)CO)C(=O)c2cc(-c3cccnc3)cnc2O[C@@H]1CN(C)Cc1ccc(-c2ccccc2)cc1 | 37* | 4 | -5 | · | -10 | -2[16.7 µM]
COC(=O)N1CCCCC1c1cc(C(=O)Nc2ccccc2Cl)no1 (stereo not given) | 28* | -10 | -4 | -4 | -4 | 22
O=C(C[C@H]1C[C@H]2c3cc(NC(=O)C4CCC4)ccc3O[C@H]2[C@H](CO)O1)NCc1cc(F)ccc1F | 0 | 0 | 0 | -8 | 0 | 14[16.7 µM]
COc1ccc(NC(=O)N[C@H]2CC[C@@H](CCn3cc(-c4ccccc4F)nn3)O[C@@H]2CO)cc1 | 16 | -15 | 1 | · | 3 | 11[16.7 µM]
Cc1ccc(-c2nnc(COC(=O)c3ccco3)o2)cc1 | 2 | · | 0 | 8 | · | 26
O=C(Nc1ccc(F)cc1)Nc1ccc2c(c1)[C@@H]1C[C@@H](CC(=O)N3CCCCC3)O[C@@H](CO)[C@@H]1O2 | -1 | -7 | -7 | -2 | 4 | -9[16.7 µM]
COc1ccc(S(=O)(=O)N(C)C[C@@H]2Oc3ccc(NC(=O)CCC(F)(F)F)cc3CC(=O)N([C@@H](C)CO)C[C@@H]2C)cc1 | 42* | -12 | -1 | · | 0 | ·
CCCCS(=O)(=O)N1CCN(C(=O)C(=O)c2cccc(C(F)(F)F)c2)CC1 | -11 | · | 10 | 1 | · | 91*
Cc1noc(C)c1NC(=O)NCC[C@H]1CC[C@H](NC(=O)Nc2cccc(F)c2)[C@@H](CO)O1 | ? | -9 | 0 | -1 | -35 | -3[16.7 µM]
COC(=O)c1ccc(NC(=O)c2ccc(CN3CCOCC3)cc2)cc1 | · | 20 | · | 0 | 1 | 84*

Bioassay records: PubChem, Broad Institute
